Data as given in ChEMBL document CHEMBL3352313 (J Med Chem, 2014).

Legend:
[1] = target: T1, Muscarinic acetylcholine receptor M2 (Homo sapiens, UniProt P08172); experiment: Activity at human muscarinic acetylcholine receptor subtype 2 expressed in CHO cells co-transfected with chimeric Gqi5 by calcium mobilization assay; assay type: functional, cell-based
T1 sequence (P08172 whole entry): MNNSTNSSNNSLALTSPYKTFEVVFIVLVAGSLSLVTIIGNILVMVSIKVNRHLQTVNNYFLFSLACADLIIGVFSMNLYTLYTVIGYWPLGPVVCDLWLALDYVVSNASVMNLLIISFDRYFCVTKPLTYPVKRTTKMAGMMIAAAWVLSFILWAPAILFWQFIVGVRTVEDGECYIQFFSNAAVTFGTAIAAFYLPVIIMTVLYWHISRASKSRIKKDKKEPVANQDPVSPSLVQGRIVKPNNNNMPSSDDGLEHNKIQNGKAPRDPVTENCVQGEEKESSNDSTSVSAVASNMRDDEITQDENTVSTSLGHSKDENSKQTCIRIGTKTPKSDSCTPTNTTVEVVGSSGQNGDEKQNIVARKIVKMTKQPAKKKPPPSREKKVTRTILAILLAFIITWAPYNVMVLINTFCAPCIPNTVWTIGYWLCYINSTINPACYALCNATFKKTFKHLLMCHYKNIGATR
Procedure, shortened: (§1)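 Muscarinic subtype selectivity by fluorescence calcium mobilization in highly expressing CHO lines with similar receptor levels; Gi/o-coupled M2 and M4 cells co-transfected with chimeric Gqi5 to couple to Ca2+ mobilization. Read-outs are PAM EC50 and ACh max response. Mean ± SEM of at least three independent determinations.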

[2] = Elimination half life in Sprague-Dawley rat 1 mg/kg, iv administered as single dose by LC/MS/MS utilizing electrospray ionization method; assay type: ADME, organism-based; set-up: dose 1 mg/kg, route intravenous; details: in vivo, read-out: beta t1/2
[3] = test system: Rattus norvegicus; experiment: Unbound brain-to-plasma concentration ratio in Sprague-Dawley rat 1 mg/kg, iv administered as single dose after 15 mins by LC/MS/MS utilizing electrospray ionization method; assay type: ADME, organism-based; set-up: dose 1 mg/kg, route intravenous; details: 0.25 h
Procedure, shortened: (§2)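 Male Sprague–Dawley rats (n = 3) dosed 1 mg/kg intravenously. Brain and plasma levels at 15 min after administration give Kp. Kp,uu is the unbound brain-plasma partition coefficient.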

[4] = target: T2, Muscarinic acetylcholine receptor M5 (Homo sapiens) (UniProt P08912); experiment: Displacement of [3H]NMS from human muscarinic acetylcholine receptor subtype 5 expressed in CHO cell membranes assessed as radioligand binding level by scintillation counting method
T2 sequence (whole entry): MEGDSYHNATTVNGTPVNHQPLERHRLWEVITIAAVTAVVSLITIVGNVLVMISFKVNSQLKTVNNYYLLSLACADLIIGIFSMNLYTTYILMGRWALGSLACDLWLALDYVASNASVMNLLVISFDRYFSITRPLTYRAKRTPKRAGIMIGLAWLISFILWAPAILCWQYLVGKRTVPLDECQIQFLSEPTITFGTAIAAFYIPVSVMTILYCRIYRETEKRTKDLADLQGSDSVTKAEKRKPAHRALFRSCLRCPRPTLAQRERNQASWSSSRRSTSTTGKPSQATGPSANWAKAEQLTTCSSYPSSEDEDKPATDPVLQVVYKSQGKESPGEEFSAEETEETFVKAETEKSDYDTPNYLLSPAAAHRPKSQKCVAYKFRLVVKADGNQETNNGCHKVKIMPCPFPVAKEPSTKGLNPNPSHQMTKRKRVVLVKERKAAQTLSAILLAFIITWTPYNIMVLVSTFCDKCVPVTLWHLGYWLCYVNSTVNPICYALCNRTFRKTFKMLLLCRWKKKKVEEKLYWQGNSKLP

[5] = Volume of distribution at steady state in Sprague-Dawley rat 1 mg/kg, iv administered as single dose by LC/MS/MS utilizing electrospray ionization method; assay type: ADME, organism-based; set-up: dose 1 mg/kg, route intravenous; details: in vivo, read-out: Vdss
[6] = target: T2, Muscarinic acetylcholine receptor M5 (Homo sapiens); experiment: Positive allosteric modulator activity at human muscarinic acetylcholine receptor subtype 5 expressed in CHO cell membranes assessed as fold shift in acetylcholine binding affinity by [3H]NMS binding based scintillation counting method
[7] = test system: Rattus norvegicus; experiment: Brain to plasma partition coefficient, Kp of the compound in Sprague-Dawley rat 1 mg/kg, iv administered as single dose after 15 mins by LC/MS/MS utilizing electrospray ionization method; assay type: ADME, organism-based; set-up: dose 1 mg/kg, route intravenous; details: 0.25 h; procedure, shortened: as §2
[8] = target: Cannabinoid receptor 1 (Homo sapiens) (UniProt P21554); experiment: Displacement of radioligand from human CB1 receptor at 10 uM
Procedure, shortened: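 Pan Labs lead profiling radioligand binding battery of 68 GPCRs, ion channels and transporters, with test compound present at 10 μM.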

[9] = target: T2, Muscarinic acetylcholine receptor M5 (Homo sapiens); experiment: Positive allosteric modulator activity at human muscarinic acetylcholine receptor subtype 5 expressed in CHO cells assessed as fold shift in acetylcholine-induced response at 10 uM by calcium mobilization assay; assay type: functional, cell-based
Procedure, shortened: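 In hM5 CHO cells by calcium mobilization, PAM at a fixed 10 μM or vehicle is added before an ACh concentration-response curve. Fold shift is the ratio of ACh potency without PAM to potency with PAM.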

[10] = target: T3, Muscarinic acetylcholine receptor M1 (Homo sapiens) (UniProt P11229); experiment: Activity at human muscarinic acetylcholine receptor subtype 1 expressed in CHO cells by calcium mobilization assay relative to acetylcholine; assay type: functional, cell-based; procedure, shortened: as §1
T3 sequence (whole entry): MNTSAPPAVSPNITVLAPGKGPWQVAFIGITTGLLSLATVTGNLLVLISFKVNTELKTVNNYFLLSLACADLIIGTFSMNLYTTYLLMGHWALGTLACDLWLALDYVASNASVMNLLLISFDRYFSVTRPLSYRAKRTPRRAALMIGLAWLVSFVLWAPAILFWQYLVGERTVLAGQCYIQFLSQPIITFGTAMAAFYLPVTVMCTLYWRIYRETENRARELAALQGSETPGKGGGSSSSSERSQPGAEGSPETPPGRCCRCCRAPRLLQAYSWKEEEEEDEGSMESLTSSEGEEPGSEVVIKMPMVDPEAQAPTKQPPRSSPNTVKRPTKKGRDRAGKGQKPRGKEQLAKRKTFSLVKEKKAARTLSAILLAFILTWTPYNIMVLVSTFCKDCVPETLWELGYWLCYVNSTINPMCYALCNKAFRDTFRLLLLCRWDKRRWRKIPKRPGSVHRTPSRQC

[11] = target: Muscarinic acetylcholine receptor M3 (Homo sapiens, UniProt P20309); experiment: Activity at human muscarinic acetylcholine receptor subtype 3 expressed in CHO cells by calcium mobilization assay; assay type: functional, cell-based; procedure, shortened: as §1
Muscarinic acetylcholine receptor M3, sequence (P20309 whole entry): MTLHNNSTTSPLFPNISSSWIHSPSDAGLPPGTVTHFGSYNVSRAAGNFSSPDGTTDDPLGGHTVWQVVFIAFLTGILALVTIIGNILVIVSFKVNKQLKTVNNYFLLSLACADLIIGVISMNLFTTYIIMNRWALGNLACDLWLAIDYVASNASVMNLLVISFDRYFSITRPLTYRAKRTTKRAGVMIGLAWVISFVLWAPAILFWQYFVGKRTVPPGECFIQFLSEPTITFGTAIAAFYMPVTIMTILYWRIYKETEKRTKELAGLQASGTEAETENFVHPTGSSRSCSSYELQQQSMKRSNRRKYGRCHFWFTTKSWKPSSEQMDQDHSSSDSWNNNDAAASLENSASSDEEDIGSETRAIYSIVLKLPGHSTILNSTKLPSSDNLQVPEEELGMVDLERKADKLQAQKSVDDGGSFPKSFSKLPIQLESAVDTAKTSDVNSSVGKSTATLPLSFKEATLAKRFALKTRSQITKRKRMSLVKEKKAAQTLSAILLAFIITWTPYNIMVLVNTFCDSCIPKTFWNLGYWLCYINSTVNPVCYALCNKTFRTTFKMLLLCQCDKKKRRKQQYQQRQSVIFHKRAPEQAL

Cannabinoid receptor 1 (Homo sapiens), sequence (P21554 whole entry): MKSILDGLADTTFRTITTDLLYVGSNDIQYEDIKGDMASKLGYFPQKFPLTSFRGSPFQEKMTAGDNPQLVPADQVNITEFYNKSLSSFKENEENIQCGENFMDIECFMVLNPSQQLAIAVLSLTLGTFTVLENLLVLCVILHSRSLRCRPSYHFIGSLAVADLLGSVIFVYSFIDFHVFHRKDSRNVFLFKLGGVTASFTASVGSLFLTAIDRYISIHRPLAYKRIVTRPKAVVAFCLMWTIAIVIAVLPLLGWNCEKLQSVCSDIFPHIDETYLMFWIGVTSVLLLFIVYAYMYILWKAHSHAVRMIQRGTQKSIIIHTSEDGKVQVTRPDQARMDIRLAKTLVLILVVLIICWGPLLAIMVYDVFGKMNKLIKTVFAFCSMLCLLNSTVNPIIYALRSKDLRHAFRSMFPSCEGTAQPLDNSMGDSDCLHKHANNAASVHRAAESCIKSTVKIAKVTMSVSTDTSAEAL

For CCN(Cc1ccccc1C(F)(F)F)C(=O)C1CCN(S(=O)(=O)c2ccc3[nH]ncc3c2)CC1, the EC50 [1] was > 30000 nM, the half-life [2] was 22 min and the “K(p,uu,brain)” value [3] was 0.28. It also gave a %max [4] of 97.1%, a Vd [5] of 1.6 L/kg and a fold change (FC) [6] of 15. It also gave a Kp [7] of 0.36, an inhibition [8] of 50% and a fold change (FC) [9] of 9. It also gave a %max [10] of 52% and an EC50 [11] of 2100 nM.
